Converted amounts (≈) assume the structure as drawn.
Assays:
Francisella tularensis [1] = assay: Antibacterial activity against Francisella tularensis LVS infected in mouse RAW 264.7 macrophages after 18 hrs; type: functional
Francisella tularensis [2] = assay: Antibacterial activity against Francisella tularensis LVS at 1 ug/ml by Microplate Alamar Blue assay; type: functional; details: read-out: GI
Vero = assay: Cytotoxicity against african green monkey vero cells after 3 days; type: cell-based; details: Chlorocebus sabaeus, 72 h
Outline: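 Vero cells grown in L15 medium without CO2, 1.25×10^5 per well. Triplicate 2-fold drug dilutions from 200 µg/mL, with resazurin at a final 25 µg/mL, for 3 days at 37 °C. LD is the lowest concentration that inhibits growth, with no resazurin reduction.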

Francisella tularensis [3] = assay: Antibacterial activity against Francisella tularensis LVS infected in mouse RAW 264.7 macrophages assessed as log reduction in CFU at 2 to 50 ug/ml after 18 hrs relative to control; type: functional
Francisella tularensis [4] = assay: Antibacterial activity against Francisella tularensis LVS after 18 hrs by Microplate Alamar Blue assay; type: functional
Francisella tularensis [5] = assay: Antibacterial activity against Francisella tularensis LVS at 0.2 ug/ml by Microplate Alamar Blue assay; type: functional; details: read-out: GI

Row | SMILES | Activity (Francisella tularensis [1]) | inhibition of growth at 1 µg/mL (Francisella tularensis [2]) [%] | IC50 (Vero) [µg/mL] | FC (Francisella tularensis [3]) | MIC90 (Francisella tularensis [4]) [µg/mL] | inhibition of growth at 0.2 µg/mL (Francisella tularensis [5]) [%]
1 | O=C(Nc1cc2nc(-c3cccs3)[nH]c2cc1N1CCCCC1)OCc1ccccc1 | Dose-dependent effect | > 90 | > 200 | 2 | 0.98 (≈ 2.27 µM) | –
2 | CC(C)(C)OC(=O)Nc1cc(NC(=O)OCc2ccccc2)c2[nH]c(-c3ccccc3)nc2c1 | – | > 90 | > 200 | – | 0.35 (≈ 0.763 µM) | –
3 | CCN(CC)c1cc2[nH]c(-c3ccc(C)cc3)nc2cc1NC(=O)C1CCC1 | – | > 90 | > 200 | – | 1.16 (≈ 3.08 µM) | 40
4 | CCOC(=O)Nc1cc(NC(=O)c2ccccc2)c2[nH]c(-c3ccc(C(=O)OC)cc3)nc2c1 | – | > 90 | 650 (≈ 1420 µM) | – | – | 40
5 | CCOC(=O)Nc1cc(NC(=O)c2ccccc2OC)c2[nH]c(-c3ccc(Br)cc3)nc2c1 | – | > 90 | > 200 | – | 1.4 (≈ 2.75 µM) | –
6 | CCN(CC)c1cc2[nH]c(-c3ccccc3OC)nc2cc1NC(=O)c1ccccc1OC | – | > 90 | > 200 | – | 4.85 (≈ 10.9 µM) | –
7 | O=C(Nc1cc2nc(C3CCCCC3)[nH]c2cc1N1CCCC1)C1CC1 | – | > 90 | > 200 | – | 2.1 (≈ 5.96 µM) | –
8 | O=C(Nc1cc2nc(-c3ccco3)[nH]c2cc1N1CCCCC1)c1cccc2ccccc12 | Dose-dependent effect | > 90 | > 200 | 2 | 2.4 (≈ 5.5 µM) | –
9 | CCOC(=O)Nc1cc(NC(=O)C2CCCCC2)c2[nH]c(-c3ccc(C(=O)OC)cc3)nc2c1 | – | > 90 | > 200 | – | 1.5 (≈ 3.23 µM) | 40
10 | CCOC(=O)Nc1cc(NC(=O)c2ccccc2)c2[nH]c(-c3ccco3)nc2c1 | – | > 90 | > 200 | – | 3.8 (≈ 9.73 µM) | 40
11 | CN(C)CCN(C)c1cc2[nH]c(C3CCCCC3)nc2cc1NS(=O)(=O)c1ccccc1 | – | > 90 | > 200 | – | 48.6 (≈ 107 µM) | –
12 | CCN(CC)c1cc2[nH]c(-c3ccccc3OC)nc2cc1NC(=O)C1CCC1 | – | > 90 | > 200 | – | 7.59 (≈ 19.3 µM) | –
13 | CCN(CCN(C)C)c1cc2[nH]c(C3CCCCC3)nc2cc1NS(=O)(=O)c1ccccc1 | – | > 90 | > 200 | – | 35.8 (≈ 76.2 µM) | –
14 | CCOC(=O)Nc1cc(NC(=O)c2ccc(OC)cc2)c2[nH]c(-c3ccc(C(=O)OC)cc3)nc2c1 | – | > 90 | > 200 | – | – | 40
15 | CCOC(=O)Nc1cc(NC(=O)c2ccccc2)c2[nH]c(-c3ccc(Br)cc3)nc2c1 | – | > 90 | > 200 | – | 0.48 (≈ 1 µM) | –
16 | CCOC(=O)Nc1cc(N)c2[nH]c(-c3ccc(Br)cc3)nc2c1 | – | > 90 | > 200 | – | 2.99 (≈ 7.97 µM) | –
17 | COc1ccccc1C(=O)Nc1cc2nc(-c3cccs3)[nH]c2cc1N1CCCCC1 | – | > 90 | > 200 | – | 1.6 (≈ 3.7 µM) | –
18 | CCOC(=O)Nc1cc(NC(=O)C2CCCC2)c2[nH]c(-c3ccc(Br)cc3)nc2c1 | – | > 90 | > 200 | – | 0.75 (≈ 1.59 µM) | –
19 | CCN(CC)c1cc2[nH]c(-c3ccccc3)nc2cc1NC(=O)c1ccc(C)cc1 | – | > 90 | > 200 | – | 12.9 (≈ 32.4 µM) | 40
20 | CCOC(=O)Nc1cc(NC(=O)c2ccc(F)cc2)c2[nH]c(-c3ccco3)nc2c1 | – | > 90 | > 200 | – | 2.8 (≈ 6.86 µM) | 40
21 | CCOC(=O)Nc1cc(N)c2[nH]c(-c3cc(C)cc(C)c3)nc2c1 | – | > 90 | > 200 | – | 4.33 (≈ 13.3 µM) | –
22 | COc1ccccc1C(=O)Nc1cc2nc(-c3ccco3)[nH]c2cc1N1CCCCC1 | Dose-dependent effect | > 90 | > 200 | 2 | 2.1 (≈ 5.04 µM) | –
23 | CCN(CC)c1cc2[nH]c(-c3ccc(F)cc3)nc2cc1NC(=O)C1CCC1 | – | > 90 | > 200 | – | 4.84 (≈ 12.7 µM) | –
